Compounds with a hit are over-represented: about 2.7% of the library has one in this group of screens.
MsrA act: activators of bovine methionine sulfoxide reductase A. purified bovine MsrA, absorbance read-out. activation, % at 10.6 µM. 360,000 tested, 0.3% active. AID 602163; in the data active means activation above about 7.5%
HGIII-sPLA2 inh: Blocks human group III sPLA2 activity | Q9NZ20 | QFRET BODIPY PC-A2 liposome hydrolysis, fluorescence | inhibition, % at 12.2 µM | 370,000 tested, 0.56% active | AID 743126;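 active means inhibition above mean plus 3 SD of compounds lying within the high and low control bounds, cut at about 19% in these data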
Target sequence (Q9NZ20 whole entry, looked up): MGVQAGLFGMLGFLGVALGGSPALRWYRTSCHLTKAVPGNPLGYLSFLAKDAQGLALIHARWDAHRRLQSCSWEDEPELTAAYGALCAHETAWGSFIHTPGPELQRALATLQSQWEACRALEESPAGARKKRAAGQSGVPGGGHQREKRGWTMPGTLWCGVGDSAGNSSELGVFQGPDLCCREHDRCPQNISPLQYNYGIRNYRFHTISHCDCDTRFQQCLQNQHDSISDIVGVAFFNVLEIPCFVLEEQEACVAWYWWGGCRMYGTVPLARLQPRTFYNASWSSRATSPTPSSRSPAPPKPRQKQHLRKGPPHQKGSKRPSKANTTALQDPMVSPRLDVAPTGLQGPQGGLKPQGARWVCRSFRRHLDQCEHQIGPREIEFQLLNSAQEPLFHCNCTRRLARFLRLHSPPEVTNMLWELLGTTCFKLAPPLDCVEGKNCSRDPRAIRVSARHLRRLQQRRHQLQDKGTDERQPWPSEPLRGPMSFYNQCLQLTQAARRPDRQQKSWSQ
ASAP1 GAP inh: inhibitors of human ASAP1 ArfGAP activity | AID 624377 | inhibition, % at 16.5 µM | 360,000 tested, 0.19% active | Q9ULH1 | ASAP1-stimulated ARF1 GTP hydrolysis, GDP FP detection; in the data active means inhibition above about 25%
MsrA inhibitor: inhibitors of bovine MsrA; AID 651718; 360,000 tested, 0.75% active; inhibition, % at 15.5 µM; purified bovine MsrA, absorbance read-out; in the data active means inhibition above about 4.5%
ARFGAP1 inh: inhibitors of rat ARFGAP1 | inhibition, % at 16.5 µM | Arfgap1-stimulated ARF1 GTP hydrolysis, GDP FP detection | 360,000 tested, 0.26% active;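 active means inhibition above a per-plate limit, mean inhibition of low control wells plus 3 SD, cut at about 25% in these data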
Target sequence (Q62848 1-136 limits assumed): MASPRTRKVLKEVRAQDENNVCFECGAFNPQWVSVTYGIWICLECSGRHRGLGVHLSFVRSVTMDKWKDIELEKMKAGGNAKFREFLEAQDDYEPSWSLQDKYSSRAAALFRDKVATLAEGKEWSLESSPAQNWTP
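Material: rat Arfgap1 catalytic domain, aa 1-136; also added: human ARF1(Δ1-17)-GTP substrate; compound dosing: one concentration, 16.5 µM, DMSO 1.26%; incubation: GTP hydrolysis reaction 2 h at 25 °C; measured by: Tracer-displacement fluorescence polarization with EDTA stop, 620/688 nm; evaluation: % inhibition from polarization; repeats: one replicate per compound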
NR1D1 modulator: Rev-erb alpha (human) modulation. 370,000 tested, 0.79% active. Rev-erbα–FITC-DNA binding, fluorescence polarization, 90 min. activity, % at 10 µM. AID 1259318;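 active means activity above about 14%, limit read from the data; passing the limit was not always enough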
MsrA act confirm: bovine methionine sulfoxide reductase A activation confirmed. shares compounds with MsrA act. purified bovine MsrA, absorbance read-out. activation, % at 10.6 µM. 1,000 tested, 12% active; in the data active means activation above about 4%;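 further: enzyme coupled to thioredoxin and thioredoxin reductase with NADPH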
Numbers stand for hits.

For c1ccn(-c2ccc(N3CCOCC3)cc2)c1 the results were MsrA act 10, HGIII-sPLA2 inh inactive, ASAP1 GAP inh inactive, MsrA inhibitor inactive, ARFGAP1 inh inactive, NR1D1 modulator inactive and MsrA act confirm inactive.
For NC(=O)c1c(N)[nH]c(C(=O)c2ccccc2)c1-c1ccccc1C(F)(F)F the results were HGIII-sPLA2 inh inactive and NR1D1 modulator inactive.
`Cc1c(Cl)cccc1-c1ccc(CNCc2ccccn2)o1` gave MsrA act 7.7, HGIII-sPLA2 inh inactive, ASAP1 GAP inh inactive, MsrA inhibitor inactive, ARFGAP1 inh inactive, NR1D1 modulator inactive and MsrA act confirm inactive.
Nc1nnc(SCC(=O)Nc2cccnc2Cl)s1 was read as MsrA act inactive, HGIII-sPLA2 inh inactive, ASAP1 GAP inh inactive, MsrA inhibitor inactive, ARFGAP1 inh inactive and NR1D1 modulator inactive.
`CCNC(=O)C1(C)CCCN(Cc2noc(-c3c(C)noc3C)n2)C1` (centres undefined) gave MsrA act 9.2, HGIII-sPLA2 inh inactive, ASAP1 GAP inh inactive, MsrA inhibitor inactive, ARFGAP1 inh inactive, NR1D1 modulator inactive and MsrA act confirm inactive.
CCCN1C(=O)N(C)C(N(O)C(=O)NC)C1(C)C (centres undefined) was read as MsrA act 14, HGIII-sPLA2 inh inactive, ASAP1 GAP inh inactive, MsrA inhibitor inactive, ARFGAP1 inh inactive, NR1D1 modulator inactive and MsrA act confirm inactive.
OCCNc1nc(SCc2ccccc2)nc2sc3c(c12)CCC3 was read as MsrA act 14, HGIII-sPLA2 inh inactive, ASAP1 GAP inh inactive, MsrA inhibitor inactive, ARFGAP1 inh inactive, NR1D1 modulator inactive and MsrA act confirm inactive.
Screening Clc1ccccc1CSc1nnc(-c2ccccn2)n1Cc1ccco1 returned MsrA act inactive, HGIII-sPLA2 inh inactive, ASAP1 GAP inh inactive, MsrA inhibitor inactive, ARFGAP1 inh inactive and NR1D1 modulator inactive.
`CCOC(=O)CSc1nc(C2CC2)cc(-c2ccc(F)cc2)c1C#N` gave MsrA act inactive, HGIII-sPLA2 inh inactive, ASAP1 GAP inh inactive, MsrA inhibitor inactive and ARFGAP1 inh inactive.
Screening CN(CCOC(=O)c1cc2ccccc2o1)C1CN(Cc2cn(Cc3cccc(F)c3)nn2)S(=O)(=O)C1 (centres undefined) returned HGIII-sPLA2 inh inactive and NR1D1 modulator inactive.
S=c1[nH]nc(SCc2ccccc2)c2[nH]cnc12 was read as MsrA act inactive, HGIII-sPLA2 inh inactive, ASAP1 GAP inh inactive, MsrA inhibitor inactive, ARFGAP1 inh inactive and NR1D1 modulator inactive.
C[C@H](NC(=O)C[C@@H]1C[C@@H]2c3cc(NC(=O)C4CCC4)ccc3O[C@@H]2[C@@H](CO)O1)c1ccccc1 was read as HGIII-sPLA2 inh inactive, ASAP1 GAP inh inactive, MsrA inhibitor inactive, ARFGAP1 inh inactive and NR1D1 modulator inactive.
Screening Cc1nc2ccccn2c1-c1ccnc(=S)[nH]1 returned MsrA act 8.8, HGIII-sPLA2 inh inactive, ASAP1 GAP inh inactive, MsrA inhibitor inactive, ARFGAP1 inh inactive, NR1D1 modulator inactive and MsrA act confirm inactive.
Screening OC[C@@H]1CN(Cc2ccc3c(c2)OCO3)C[C@H](n2cnc3c(N4CCOCC4)ncnc32)O1 returned MsrA act 7.8, HGIII-sPLA2 inh inactive, ASAP1 GAP inh inactive, MsrA inhibitor inactive, ARFGAP1 inh inactive, NR1D1 modulator inactive and MsrA act confirm inactive.
Cc1ccc2cc(C#N)c(N3CCCN(S(=O)(=O)c4ccccc4)CC3)nc2c1 was read as MsrA act 8.7, HGIII-sPLA2 inh inactive, ASAP1 GAP inh inactive, MsrA inhibitor inactive, ARFGAP1 inh inactive, NR1D1 modulator inactive and MsrA act confirm inactive.
Screening FC(F)(F)c1cccc(N2CCN(C(=S)Nc3nccc4ccccc34)CC2)c1 returned HGIII-sPLA2 inh inactive and NR1D1 modulator inactive.
COc1cccc(C(=O)Nc2ccccc2F)c1 was read as MsrA act inactive, HGIII-sPLA2 inh inactive, ASAP1 GAP inh inactive, MsrA inhibitor inactive, ARFGAP1 inh inactive and NR1D1 modulator inactive.
For CNC(=O)C1(C)Cc2c(-c3ccc(NC(C)=O)cc3)ccnc2O1 (centres undefined) the results were MsrA act inactive, HGIII-sPLA2 inh inactive, ASAP1 GAP inh inactive, MsrA inhibitor inactive, ARFGAP1 inh inactive and NR1D1 modulator inactive.
CN(C)c1ccc2nc3ccc(=[N+](C)C)cc-3sc2c1 was read as MsrA act 23, HGIII-sPLA2 inh inactive, ASAP1 GAP inh inactive, MsrA inhibitor 8.2, ARFGAP1 inh inactive, NR1D1 modulator inactive and MsrA act confirm 7.9.
`Cc1ccc(-n2sc3cc(F)ccc3c2=O)c(C)c1` gave MsrA act 13.9, HGIII-sPLA2 inh inactive, ASAP1 GAP inh inactive, MsrA inhibitor inactive, ARFGAP1 inh inactive, NR1D1 modulator inactive and MsrA act confirm inactive.
C[C@H]1CN([C@@H](C)CO)C(=O)CCCn2cc(nn2)CO[C@@H]1CN(C)C(=O)Nc1cccc(F)c1 was read as MsrA act inactive, HGIII-sPLA2 inh inactive, ASAP1 GAP inh inactive, MsrA inhibitor inactive, ARFGAP1 inh inactive and NR1D1 modulator inactive.
For O=S1(=O)CC(N2CCCC2)CN1 (centres undefined) the results were HGIII-sPLA2 inh inactive and NR1D1 modulator inactive.
For O=C(NNC1=Nc2ccccc2SC1)c1ccc(F)cc1 the results were MsrA act 7.7, HGIII-sPLA2 inh inactive, ASAP1 GAP inh inactive, MsrA inhibitor inactive, ARFGAP1 inh inactive, NR1D1 modulator inactive and MsrA act confirm inactive.
Screening CN[C@@H]1[C@H](O)[C@@H](O[C@@H]2[C@@H](O)[C@H](O[C@H]3OC(CN)=CC[C@H]3N)[C@@H](N)C[C@H]2N)OC[C@]1(C)O returned NR1D1 modulator inactive.
`Cc1ccc2[nH]cc(S(=O)(=O)c3ccc(F)cc3)c(=O)c2c1` gave MsrA act inactive, HGIII-sPLA2 inh inactive, ASAP1 GAP inh inactive, MsrA inhibitor inactive, ARFGAP1 inh inactive and NR1D1 modulator inactive.
For CN(C)c1ccc(S(=O)(=O)N2CCCCC2)cc1NC(=O)C1CSC2(C)CCC(=O)N12 (centres undefined) the results were MsrA act inactive, HGIII-sPLA2 inh inactive, ASAP1 GAP inh inactive, MsrA inhibitor inactive, ARFGAP1 inh inactive and NR1D1 modulator inactive.
Screening CCOc1ccc(CCNC(=O)c2cc(-c3ccccc3)c(N3CCOCC3)s2)cc1OCC returned HGIII-sPLA2 inh inactive, ASAP1 GAP inh inactive, MsrA inhibitor inactive, ARFGAP1 inh inactive and NR1D1 modulator inactive.
Screening S=c1nccc(-c2ccc(Cl)cc2)[nH]1 returned MsrA act 8.3, HGIII-sPLA2 inh inactive, ASAP1 GAP inh inactive, MsrA inhibitor inactive, ARFGAP1 inh inactive, NR1D1 modulator inactive and MsrA act confirm inactive.
